Measured values collected from several papers.
Target: Interleukin-1 receptor-associated kinase 4 (IRAK4, Homo sapiens, UniProt Q9NWZ3)
Sequence (Q9NWZ3 1-460, as in one of the studies): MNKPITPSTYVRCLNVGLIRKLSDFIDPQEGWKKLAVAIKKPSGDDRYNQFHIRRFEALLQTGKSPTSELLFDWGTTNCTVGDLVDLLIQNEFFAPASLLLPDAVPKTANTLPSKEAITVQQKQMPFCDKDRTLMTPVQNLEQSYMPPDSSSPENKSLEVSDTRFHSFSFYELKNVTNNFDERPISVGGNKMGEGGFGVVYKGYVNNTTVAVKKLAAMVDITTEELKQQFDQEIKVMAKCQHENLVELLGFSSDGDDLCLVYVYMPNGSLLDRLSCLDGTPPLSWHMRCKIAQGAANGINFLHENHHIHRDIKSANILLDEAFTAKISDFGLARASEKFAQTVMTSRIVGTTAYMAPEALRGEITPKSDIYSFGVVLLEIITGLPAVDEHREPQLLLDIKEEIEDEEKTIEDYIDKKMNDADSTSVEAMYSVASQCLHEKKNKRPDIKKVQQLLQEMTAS

| SMILES | test | conditions | quantity | value |
| --- | --- | --- | --- | --- |
| Cn1cc(-c2cccc(N3CCc4c(sc5c4CC(C)(C)C5)C3=O)c2CO)cc(Nc2ccncn2)c1=O | enzyme activity, inhibitor | 1 µM | inhibition | 6% |
| Cn1cncc1[C@@](O)(COc1ccc(C#N)cc1-c1ccc(OC(F)(F)F)cc1)c1ccc(C#N)cc1 | cell-free assay, competition with immobilised ligand | 1 µM | remaining binding | 80% |
| CC(C)(C)c1cc(C=C(C#N)C#N)cc(Br)c1O | enzyme activity, inhibitor | 0.5 µM | remaining activity | 182% |
| COc1ncccc1-c1cnn2ccc(N3CCN(C(=O)OC(C)C)CC3)nc12 | binding, competition with immobilised ligand | 1 µM | remaining binding | 100% |
| N#CC1(c2ccccn2)CCN(Cc2cc(C(=O)O)c(=O)n3ccccc23)CC1 | cell-free assay, competition with immobilised ligand | 1 µM | remaining binding | 83% |
| Cc1nn(C)cc1-c1nc2c(N3CCN(Cc4ccc(Cl)cc4)CC3)c(Cl)cnc2[nH]1 | binding, competition with immobilised ligand | 1 µM | remaining binding | 74% |
| O=c1[nH]c2ccccc2n1C1CCN(Cc2ccc(-c3[nH]c4cc5ncnc5cc4nc3-c3ccccc3)cc2)CC1 | cell-free assay | 0.5 µM | remaining signal | 201% |
| Cn1cc(-c2cc(F)cc(N3CCn4c(cc5c4CCCC5)C3=O)c2CO)cc(Nc2ccc(N3CCN(C4COC4)CC3)cn2)c1=O | enzyme activity, inhibitor | 0.1 µM | inhibition | 8% |
| C#Cc1n[nH]c2c(-c3cn([C@@H](C)c4ccccc4)c(=O)[nH]c3=O)cc(F)cc12 | enzyme activity, inhibitor | 0.1 µM | inhibition | 11.7% |
| COc1cc(Nc2ncc(F)c(Nc3ccc4c(n3)NC(=O)C(C)(C)O4)n2)cc(OC)c1OC | binding | 10 µM | inhibition | 96% |
| C#Cc1n[nH]c2c(-c3cn([C@@H](C)c4ccccn4)c(=O)[nH]c3=O)cc(F)cc12 | enzyme activity, inhibitor | 0.1 µM | inhibition | 14.7% |
| Nc1ncc(-c2nc(N3CCOCC3)nc(N3CCOCC3)n2)c(C(F)F)n1 | binding, competition with immobilised ligand | 10 µM | remaining binding | 72% |
